The entries come from a sample that favours hits as a whole.
HUVEC inhibit = inhibitors of HUVEC proliferation, primary screen, cell-based, 384-well. CellTiter-Glo luminescence, 72 h; hits give low values. viability, % at 10 µM (by protocol). actives 1.1% (n = 86,000). AID 648, 2007;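 active means viability at or below 30%; inactive means viability above 30%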;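 further: 100% = median luminescence of DMSO-only cell control wells on each plate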
Phagocyt inh = inhibitors of macrophage phagocytosis, primary screen, imaging, J774A.1 cells, IgG beads; J774A.1 macrophage IgG-bead phagocytosis; inhibition, % at 5 µM; actives 0.07% (n = 110,000);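 active means inhibition above the mean of the plate negative controls plus 5 SD, cut at about 13% in these data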;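 further: phagocytic index as fraction of beads internalized from green versus red external bead signal; plate controls were DMSO negative control for no effect and cytochalasin-D positive control for full effect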
H69AR growth 86K = proliferation blockers of H69AR lung cancer cells, primary screen, cell-based, human, 86K library; actives 6% (n = 85,000); H69AR lung tumor viability, ATP luminescence, 72 h; hits give low values; viability, % at 10 µM;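 active means viability at or below 40%; inactive means viability above 40%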;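 further: multidrug resistant small cell line overexpressing MRP-1 efflux transporter; 100% = mean luminescence of untreated control wells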
PTEN del growth = growth suppression of PTEN-null HCT116, primary screen, cell-based, CellTiter-Glo | viability, % at 10 µM | actives 1.2% (n = 140,000) | HCT116 PTEN-null viability, 60 h; hits give low values;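 active means viability at or below a set limit, 4 SD under the median of all tested compounds, cut at about 3.7% in these data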;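 further: PTEN knockout HCT116 line with beta catenin targeted HCT116 as companion control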
Lung fibro prol = antiproliferative effect on LL 47 fibroblasts – human, LL 47 cells, CellTiter-Glo luminescence, primary screen; viability, % at 10 µM; actives 1.1% (n = 85,000); AID 719, 2007; LL 47 human lung fibroblast viability, ATP luminescence; hits give low values;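 active means viability at or below 50% in the single dose screen; inactive means viability above 50%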;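 further: compound exposure lasted 72 h before the ATP readout; 100% = median luminescence of untreated cell-only wells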
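Times – overnight cell rest, 72 h compound treatment at 37 °C · Test system – human lung fibroblast line LL 47, low passage · Amount – 1,150 cells in each well · Controls – cell-only wells, no compound · Doses – 0.1% DMSO in all compound wells · Measured by – CellTiter-Glo luminescence · Buffer or medium – IMEM plus 15% FBS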
bCat KO growth = primary screen for growth suppressors in beta-catenin knockout HCT116 cells (colon tumor, human); viability, % at 10 µM; HCT116 beta-catenin knockout viability, CellTiter-Glo, 60 h; hits give low values; AID 818, 2007; actives 1.5% (n = 140,000);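 active means viability at or under a set limit, the compound median less 4 SD, cut at about 6% in these data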;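 further: 0% = Hyamine 1622 control at 20 µM and 100% = untreated cell control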
An asterisk follows results filed as active.

Results for COc1ccccc1N1CCN(C(=O)c2ccc(Br)s2)CC1 ?
HUVEC inhibit: 3.9*; Phagocyt inh: -1; H69AR growth 86K: 56; PTEN del growth: 85; Lung fibro prol: 96; bCat KO growth: 83

What do the screens show for `CC1(C)CC(=O)C2=C(C1)N(c1ccc(F)cc1)C(=O)C2(NC(=O)c1ccccc1)C(F)(F)F` (centres undefined)?
Phagocyt inh: -11; PTEN del growth: 103; bCat KO growth: 97

What do the screens show for `COCCNC(=O)C1CC(c2cccc(OC)c2)=NO1` (centres undefined)?
HUVEC inhibit: 99; Phagocyt inh: 4; H69AR growth 86K: 92; PTEN del growth: 101; Lung fibro prol: 97; bCat KO growth: 85

What do the screens show for `N#Cc1ccsc1NC(=O)CSc1ncnc2ccccc12`?
HUVEC inhibit: 83; Phagocyt inh: -1; H69AR growth 86K: 38*; PTEN del growth: 47; Lung fibro prol: 78; bCat KO growth: 36

How did CCc1ccc(-n2nc3ccc(NC(=O)c4ccc5c(c4)OCO5)cc3n2)cc1 do in these assays?
HUVEC inhibit: 76; Phagocyt inh: 0; H69AR growth 86K: 20*; PTEN del growth: 75; Lung fibro prol: 91; bCat KO growth: 78

What do the screens show for `CCc1nnc(NC(=O)CSc2nnc(-c3ccc(NS(=O)(=O)c4ccccc4)cc3)o2)s1`?
Phagocyt inh: -5; PTEN del growth: 100; bCat KO growth: 80

What do the screens show for `CCNc1nc(ON=C(C)C)nc(N(C)C)n1`?
PTEN del growth: 99; bCat KO growth: 99

What do the screens show for `Cc1cc(C(=O)CSc2nnc(-c3ccccc3)n2Cc2ccc3c(c2)OCO3)c(C)n1C`?
HUVEC inhibit: 68; Phagocyt inh: -2; H69AR growth 86K: 52; PTEN del growth: 87; Lung fibro prol: 67; bCat KO growth: 88

How did CC(/C=N/n1cnnc1)=C\c1ccco1 do in these assays?
HUVEC inhibit: 97; H69AR growth 86K: 89; PTEN del growth: 97; Lung fibro prol: 108; bCat KO growth: 96

What do the screens show for `CCSc1nnc(NC(=O)CCNS(=O)(=O)c2cc(Br)cnc2N)s1`?
HUVEC inhibit: 88; Phagocyt inh: -4; H69AR growth 86K: 39*; PTEN del growth: 105; Lung fibro prol: 95; bCat KO growth: 91

How did CC1CCN(Cc2c(O)ccc3c(=O)c(-c4nc5ccccc5s4)c(N)oc23)CC1 do in these assays?
Phagocyt inh: -4; PTEN del growth: 4; bCat KO growth: 23

What do the screens show for `Cc1ccc(C2c3c(oc4ccccc4c3=O)C(=O)N2c2nnc(C(C)C)s2)o1` (centres undefined)?
HUVEC inhibit: 58; Phagocyt inh: -2; H69AR growth 86K: 8.4*; PTEN del growth: 103; Lung fibro prol: 100; bCat KO growth: 92

How did S=C1N(c2ccccc2)C(c2cccc3ccccc23)N2CCCN12 (centres undefined) do in these assays?
HUVEC inhibit: 98; Phagocyt inh: 3; H69AR growth 86K: 101; PTEN del growth: 93; Lung fibro prol: 94; bCat KO growth: 92

Results for O=C(c1cc(-c2ccncc2)nc2ccccc12)N1CCN(S(=O)(=O)/C=C/c2ccccc2)CC1 ?
HUVEC inhibit: 87; Phagocyt inh: 0; H69AR growth 86K: 43; PTEN del growth: 67; Lung fibro prol: 96; bCat KO growth: 68

How did O=C(c1ccc(Cl)cc1)c1c[nH]cc1-c1ccccc1 do in these assays?
HUVEC inhibit: 97; H69AR growth 86K: 102; PTEN del growth: 100; Lung fibro prol: 104; bCat KO growth: 101

Results for CCOc1ccccc1N/C(=N/c1nc(C)cc(C)n1)NC(=O)Nc1ccc(Cl)c(Cl)c1 ?
Phagocyt inh: 5; PTEN del growth: 73; bCat KO growth: 82

Results for CC1CN(S(=O)(=O)c2ccc(C(=O)Nc3ccc(S(=O)(=O)Nc4nccs4)cc3)cc2)CC(C)O1 (centres undefined) ?
Phagocyt inh: -6; PTEN del growth: 95; bCat KO growth: 90

How did CCCCn1nnnc1NCc1ccc(N(CC)CC)cc1 do in these assays?
HUVEC inhibit: 93; Phagocyt inh: -2; H69AR growth 86K: 91; PTEN del growth: 97; Lung fibro prol: 98; bCat KO growth: 99

Results for [N-]=[N+]=NC1C[C@H](n2ccc(=O)[nH]c2=O)O[C@@H]1CO (some centres undefined) ?
PTEN del growth: 1.0*; bCat KO growth: 1.1*

Results for Oc1c(C(c2cccs2)N2CCN(c3ccccc3)CC2)ccc2cccnc12 (centres undefined) ?
Phagocyt inh: 0; PTEN del growth: 5; bCat KO growth: 3.0*

How did O=C(CC(SCCO)c1ccc2c(c1)OCO2)c1cccs1 (centres undefined) do in these assays?
HUVEC inhibit: 95; Phagocyt inh: -1; H69AR growth 86K: 4.3*; PTEN del growth: 10; bCat KO growth: 7

Results for CC(C)Sc1nc(SCC(=O)NCc2ccco2)c2c3c(sc2n1)COC(C)(C)C3 ?
HUVEC inhibit: 86; Phagocyt inh: 3; H69AR growth 86K: 34*; PTEN del growth: 80; Lung fibro prol: 91; bCat KO growth: 69

Results for O=C(OCC(=O)N1CCN(c2ccccc2)CC1)c1ccco1 ?
HUVEC inhibit: 109; Phagocyt inh: -3; H69AR growth 86K: 29*; PTEN del growth: 96; Lung fibro prol: 94; bCat KO growth: 96

What do the screens show for `CCOC(=O)N1CCN(S(=O)(=O)c2ccc(C(=O)NNc3nc4cc(C)cc(C)c4s3)cc2)CC1`?
PTEN del growth: 11; bCat KO growth: 8

How did COc1ccc(OC)c(NS(=O)(=O)c2ccc(NC(C)=O)cc2)c1 do in these assays?
HUVEC inhibit: 91; Phagocyt inh: 0; H69AR growth 86K: 34*; PTEN del growth: 67; Lung fibro prol: 93; bCat KO growth: 76

What do the screens show for `Cc1[nH]n2c(=O)cc(C(C)(C)C)nc2c1-c1ccccc1`?
HUVEC inhibit: 50; Phagocyt inh: 4; H69AR growth 86K: 36*; PTEN del growth: 17; Lung fibro prol: 69; bCat KO growth: 13

What do the screens show for `COc1ccc(CCNC(=O)CNS(=O)(=O)c2cccs2)cc1OC`?
HUVEC inhibit: 88; H69AR growth 86K: 101; PTEN del growth: 65; Lung fibro prol: 101; bCat KO growth: 75

What do the screens show for `CN(C)c1ccc(-c2nnn(CC(=O)Nc3ccccc3N3CCOCC3)n2)cc1`?
HUVEC inhibit: 94; Phagocyt inh: 2; H69AR growth 86K: 65; PTEN del growth: 71; Lung fibro prol: 95; bCat KO growth: 79

What do the screens show for `Cc1ccc(-c2cc(-c3ccccc3[N+](=O)[O-])[nH]n2)c(O)c1`?
PTEN del growth: 65; bCat KO growth: 57

High-throughput results (PubChem BioAssay)
